97 compounds from ChEMBL document CHEMBL4513216, “Probing the Open Global Health Chemical Diversity Library for Multistage-Active Starting Points for Next-Generation Antimalarials” (ACS Infect Dis, 2020) can be followed below.

Structures are written as SMILES.

A short description of the data set: Toxicity liver stage against HepG2, at 10uM. Conditions: human, HepG2-A16-CD81EGFP cells; read-out: INHIBITION
On the set-up: test concentration 10 uM, cell line HepG2-A16-CD81EGFP. The data set is classed as cell-based. Put shortly:
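Uninfected HepG2-A16-CD81EGFP cells, 3 × 10^3 per well, 1536-well, plated on prespotted compound at 10 μM final, parasite-free screening media added to match infected plates; puromycin 10 μM positive, DMSO 0.5% negative; run in parallel with 48 h PbLuc assay at 37 °C, 5% CO2; viability by CellTiter-Glo luminescence, normalized to controls.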
In the case of `Cn1cc(CN2CCOC[C@H]2c2nc(C(C)(C)C)co2)c2ccccc21`, the cytotoxicity at 10 µM worked out at 1.21%. On to `O=C(N[C@@H]1CNCCC[C@H]1O)c1ccc(OCc2ccccc2)cc1`, for which the cytotoxicity at 10 µM was -3.39%. Then `COc1ccc(CNc2c(C)cnc3c2c(=O)n(C)c(=O)n3C)cc1`, with 2.9%; and `CCOCc1cncc2c1CCN(C(=O)c1cccc(C#N)c1)C2`, with 3.55%. Regarding `COCCN1C(=O)CO[C@@H]2CN(S(=O)(=O)c3ccccc3)C[C@H]21`, the cytotoxicity at 10 µM came out at 0.975%. In the case of `C[C@H]1C[C@@H]2CCN(C(=O)c3ccncc3)C[C@H]2O1`, the cytotoxicity at 10 µM was -1.02%. On to `Cn1cc(CN2CC[C@H]3OCC[C@@H](C(=O)NC4CCCC4)[C@@H]3C2)cn1`, for which the cytotoxicity at 10 µM was 0.835%. Regarding `COc1ccccc1OCC(=O)n1nc(C)c(C)c1C`, the cytotoxicity at 10 µM was -5.01%. Take `Cc1nc(N2CCOCC2)nc2c1CN(C(=O)Cc1ccccn1)CC2`: the cytotoxicity at 10 µM is -7.61%. Take `CCn1cc(CN(C)S(=O)(=O)c2ccc(C)c(C)c2)cn1`: the cytotoxicity at 10 µM came to 9.65%. Take `COc1ccccc1Cc1cc(O)nc(NC(C)CN(C)C)n1` (configuration not stated): the cytotoxicity at 10 µM was found to be 2.32%. Then `Cc1ccccc1OCCCNC(=O)C1(C)CC(=O)N2C=CC=CC2=N1` (configuration not stated), with -4.96%; and `Cc1nn(C)cc1C(=O)N1CCC(C(=O)c2nc3ccccc3s2)CC1`, with 8.12%. In the case of `CC(=O)N1CCCC(c2nc(N(C)C)ncc2-c2ccccc2)C1` (configuration not stated), the cytotoxicity at 10 µM turned out to be 14.7%. Then `CCS(=O)(=O)N1C[C@@H](O)[C@H](N2CCc3ccccc3C2)C1`, with -3.63%; and `Cc1cc(C)nc(C2CCN(C(=O)CCn3ncc4ccccc43)C2)n1` (configuration not stated), with -17.3%; and `Cc1ccccc1CC(=O)N[C@@H]1CCC[C@@H](N2CCNC(=O)C2)[C@@H]1O`, with -24.5%. In the case of `Cc1ccnn1CCC(=O)N1C[C@@H](O)[C@H](Oc2cccc(F)c2)C1`, the cytotoxicity at 10 µM was -15.8%.

Take `COc1ccccc1-c1nccnc1C1CCN(C(C)=O)CC1`: the cytotoxicity at 10 µM was -1.69%. In the case of `CCC(=O)N1CCCC(c2ncc3c(n2)CCN(C)C3)C1` (configuration not stated), the cytotoxicity at 10 µM is -8.77%.

In the case of `CN1CCCCC12Cc1ccccc1CN(C(=O)c1ccccc1)C2` (configuration not stated), the cytotoxicity at 10 µM worked out at 7.44%. In the case of `CC(C)C(NC(=O)N1CCS(=O)(=O)CC1)c1ccccc1Cl` (configuration not stated), the cytotoxicity at 10 µM turned out to be 13.3%.

On to `COCCC(C)NS(=O)(=O)c1ccc(C)c(N(C)C)c1` (configuration not stated), for which the cytotoxicity at 10 µM is -0.2%. For `CC1CS(=O)(=O)CCN1CCCc1ccc(C(F)(F)F)cc1` (configuration not stated) the value was 0.715%; for `CCc1nnc(CSc2ccccn2)o1`, -2.98%.

On to `Cc1ccc(S(=O)(=O)N(C)Cc2nccs2)cc1N(C)C`, for which the cytotoxicity at 10 µM is -9.78%.

As to `O=c1cc(CN(Cc2ccco2)C2CC2)nc2ccc(Br)cn12`, the cytotoxicity at 10 µM stood at 9.48%. In the case of `CN(CC(N)=O)C(=O)CCCn1ccc2cc(Cl)ccc21`, the cytotoxicity at 10 µM is -2.13%. In the case of `COc1ccnc(N2CCCN(Cc3ncc(C(C)C)o3)CC2)n1`, the cytotoxicity at 10 µM was found to be 1.74%. `O=S(=O)(CC1CCCCO1)Nc1cnn(CC(F)F)c1` (configuration not stated): the cytotoxicity at 10 µM was -3.09%. For `Cc1cc(CN(C)C(=O)NCc2ccnc(N(C)C)c2)no1`, the cytotoxicity at 10 µM was determined as 5.85%. For `Cc1cc(CN(C)C(=O)C2CCCN(C(N)=O)C2)no1` (configuration not stated), the cytotoxicity at 10 µM is 11.6%.

Regarding `COc1cc2c(cc1OC)S(=O)(=O)N(Cc1ccccc1)C2=O`, the cytotoxicity at 10 µM is 8.2%. On to `CN(C)c1cccc(C2CCCN2S(N)(=O)=O)c1` (configuration not stated), for which the cytotoxicity at 10 µM was -5.44%. For `CC(CNC(=O)c1cnccn1)Oc1cccc(Br)c1` (configuration not stated), the cytotoxicity at 10 µM amounted to 1.25%. Take `Cc1cc(C)n(-c2ccc(C(=O)N3CCCC3c3cnn(C)c3)cc2)n1` (configuration not stated): the cytotoxicity at 10 µM is -7.41%.

As to `CCN(CC)S(=O)(=O)N(Cc1cccc(C)c1)Cc1ccccn1`, the cytotoxicity at 10 µM is -4.88%. For `O=C(Cc1ccon1)NC1CCCN(c2ccccc2F)C1=O` (configuration not stated) the value was -2.03%. Consider `N#Cc1cccnc1N1CCCN(CC(=O)N2CCNC(=O)C2)CC1`, for which the cytotoxicity at 10 µM worked out at 4.07%. As to `COc1cccc(S(=O)(=O)Cc2cc(C)on2)c1`, the cytotoxicity at 10 µM worked out at 4.03%. As for `O=C(CN1CCc2ccccc21)Nc1ccc(OC(F)F)cc1`, the cytotoxicity at 10 µM was found to be 16.8%. Take `COc1cccc(CNC(=O)c2nc3c(s2)CCN(C(C)=O)CC3)c1`: the cytotoxicity at 10 µM was -77.4%.

In the case of `O=C(c1cnccn1)N1CCc2onc(Cn3cccn3)c2C1`, the cytotoxicity at 10 µM was -0.25%. For the compound `O=C(NCCO)c1ccn(-c2ccc3ccccn23)n1`, the cytotoxicity at 10 µM was -8.21%. On to `O=C1CCC2(CCOC2)CN1Cc1nncn1CCc1ccccc1` (configuration not stated), for which the cytotoxicity at 10 µM is -0.506%. Consider `CCCn1cnnc1CNC1CCCC1`, for which the cytotoxicity at 10 µM is -2.27%. On to `Cc1cc(C)nc(N2CCCC(Cn3cc(CN(C)C)nn3)C2)n1` (configuration not stated), for which the cytotoxicity at 10 µM is -5.43%. Then `CCC(OC)C(=O)N1CCC2(CC1)c1nc[nH]c1CCN2S(C)(=O)=O` (configuration not stated), with -6.6%. Turning to `Cc1ccsc1C(=O)NCc1cccnc1N(C)CCc1ccccn1`, the cytotoxicity at 10 µM was -0.678%.

Regarding `COc1ncccc1C1CC(=O)Nc2cc(NS(C)(=O)=O)ccc21` (configuration not stated), the cytotoxicity at 10 µM was -8.1%. For `Cc1[nH]ccc1C(=O)N[C@H]1CN(CCO)C[C@@H]1C1CC1` the value was 3.07%. In the case of `Cc1cc(CN2CCC(c3nccn3C(C)C)CC2)ccc1F`, the cytotoxicity at 10 µM came to 5.22%.

Turning to `CCN1CCN(S(=O)(=O)c2ccc(Cc3cc(C)n[nH]c3=O)cc2)CC1`, the cytotoxicity at 10 µM was -8.25%. As for `O=C(O)CSc1nnc(-c2cn[nH]c2)n1-c1ccccc1Cl`, the cytotoxicity at 10 µM is -3.54%. Consider `CCC(=O)NC(C)c1ccccc1C` (configuration not stated), for which the cytotoxicity at 10 µM came to 0.245%. Then `CCOC(=O)N1CCC(NC(=O)c2cccc(C3CCCNC3)c2)CC1` (configuration not stated), with 1.34%; and `O=C(c1ccc2c(c1)CCC2)N1C[C@@H](CN2CCOCC2)[C@@H](CO)C1`, with 20.7%; and `CCCN1CCCn2nc(CNS(=O)(=O)c3ccc(C)cc3)cc2C1`, with 1.6%. `Cc1cc(C)c2nc(CN3CCOC(CCO)C3)cc(O)c2c1` (configuration not stated): the cytotoxicity at 10 µM was -9.26%. For `CCN(c1ccc(C(=O)N2CCCC(C)C2)cc1)S(=O)(=O)CC` (configuration not stated), the cytotoxicity at 10 µM is -8.6%. As to `NC(=O)C1CCN(C(=O)CCn2ccc3cc(Br)ccc32)CC1`, the cytotoxicity at 10 µM is -6.44%. On to `CC1CN(Cc2cnn(C)c2)CCN1c1ccc2nncn2n1` (configuration not stated), for which the cytotoxicity at 10 µM turned out to be 2.69%. With `CC(C)OCCCNC(=O)CS(=O)(=O)Cc1ccc(Cl)cc1`, the cytotoxicity at 10 µM is -2.87%.

In the case of `Cc1csc(CNC(=O)NC(C)c2ccc3c(c2)CCC(=O)N3)n1` (configuration not stated), the cytotoxicity at 10 µM is 4.17%.

Regarding `O=C(c1cccn1Cc1cccs1)N1CCSCC1`, the cytotoxicity at 10 µM is 4.14%. Regarding `Cc1nc(C(C)(C)C)sc1C(=O)NCCNc1ncccn1`, the cytotoxicity at 10 µM was -4.83%.

For `CCn1cc(NC(=O)C2CCN(CC(=O)NC(C)(C)CC)CC2)cn1`, the cytotoxicity at 10 µM was -1.01%. `O=C(NCCOc1ccccc1)Nc1cc(C(F)(F)F)c[nH]c1=O`: the cytotoxicity at 10 µM is -11.9%. For `COc1ncccc1CNC(=O)NC1CCCOc2ccccc21` (configuration not stated), the cytotoxicity at 10 µM is -6.14%. As for `O=C(c1ccon1)N1CCCC(n2cncn2)C1` (configuration not stated), the cytotoxicity at 10 µM is -8.51%. With `CC(O)CN1CCN(C(=O)c2ccc(CN(C)C)cc2)CC1` (configuration not stated), the cytotoxicity at 10 µM was -8.09%.

Consider `Cc1nn(C)c(Cl)c1C1CCCN1C(=O)c1csnn1` (configuration not stated), for which the cytotoxicity at 10 µM is -0.121%. Then `c1ccc(-n2ccc(CN3CCCC3Cn3cncn3)n2)cc1` (configuration not stated), with 0.665%. Consider `Cc1ccc(CNC(=O)N2CCCC(NS(C)(=O)=O)C2)cc1` (configuration not stated), for which the cytotoxicity at 10 µM is 2.73%. In the case of `Cc1n[nH]c(=O)c2c(NC(=O)CN3CCOCC3)oc(C)c12`, the cytotoxicity at 10 µM was -7.95%.

For the compound `CC(CNc1cncc(-n2cccn2)n1)N(C)c1ccccc1` (configuration not stated), the cytotoxicity at 10 µM is -4.48%. Regarding `CC(Cn1cccn1)NCc1csc(-c2ccccc2F)n1` (configuration not stated), the cytotoxicity at 10 µM is -7.71%.

`COCCOc1cccc(C(=O)N2CCCC(n3cccn3)C2)c1` (configuration not stated): the cytotoxicity at 10 µM was -7.81%. For `O=C(NCCO)c1sc2ncccc2c1C1CNCCO1` (configuration not stated) the value was 11.2%. Turning to `COc1ccccc1Cc1cncc(N2CC(C(=O)O)C2)n1`, the cytotoxicity at 10 µM was found to be 2.71%. For `C=C(C)CN1CCN(Cc2cnc(-c3ccccc3C)nc2)CC1` the value was -33.6%.

As for `Cc1ccc(CN(CCCN(C)C)Cc2cnc(C)n2C)o1`, the cytotoxicity at 10 µM came out at 9.96%. As to `Cc1nnc(N2CCCC3(CN(Cc4ccncc4)CCO3)C2)o1` (configuration not stated), the cytotoxicity at 10 µM was -13.5%. As for `CC(C)n1c(C(=O)N2CCCC2)nc2c1CCN(C)C2`, the cytotoxicity at 10 µM was 15.3%. `CN(Cc1cn2c(n1)CN(C1CCOC1)CC2)Cc1ccco1` (configuration not stated): the cytotoxicity at 10 µM is -2.15%.

Consider `COCCN1CC[C@H](OC)[C@@H]1Cc1ccccc1`, for which the cytotoxicity at 10 µM was -0.675%. As for `CC(=O)N1CCC12CCN(Cc1ccco1)CC2`, the cytotoxicity at 10 µM worked out at 1.17%. Consider `O=C(C1CCOCC1)N1CCO[C@H]2[C@H](Oc3cccnc3)CC[C@@H]21`, for which the cytotoxicity at 10 µM was 2.03%. Then `O=C(NCc1cncc2c1CCN(Cc1cccs1)C2)C1CC1`, with 2.13%.

Turning to `Cc1nnc([C@]23COC[C@H]2CN(Cc2nccs2)C3)o1`, the cytotoxicity at 10 µM was found to be 0.872%. As for `CCn1ncc2c1C(COC)CN(S(=O)(=O)N(C)C)C2` (configuration not stated), the cytotoxicity at 10 µM worked out at 12.5%. As for `O=C1CC(c2cccnc2)C2(CCN(S(=O)(=O)C3CC3)CC2)N1` (configuration not stated), the cytotoxicity at 10 µM is -2.29%.

On to `CN(C)S(=O)(=O)N1CC[C@]2(C[C@@H](Oc3ncccc3F)CO2)C1`, for which the cytotoxicity at 10 µM was -67%.

As for `O=C(c1cnccn1)N1CCCC2(CCN(c3ncccn3)C2)C1` (configuration not stated), the cytotoxicity at 10 µM is 5.61%. In the case of `O=C(CC1CC1)NCc1cn2c(n1)CN(CC1CC1)CC2`, the cytotoxicity at 10 µM is 4.17%. Take `Cc1nc(CN2CCO[C@@H]3CN(C(=O)CC4CC4)C[C@@H]3C2)cs1`: the cytotoxicity at 10 µM amounted to 5.04%. For the compound `O=C(NCC1CCCCC1)N1C[C@@H]2C[C@@H]1CN2`, the cytotoxicity at 10 µM is -7.78%.
